Results pooled from the literature.
Protocols differ between the studies behind these lines.
Akr1b1: Aldo-keto reductase family 1 member B1 (Akr1b1, Rattus norvegicus, UniProt P07943)
Trpc6: Short transient receptor potential channel 6 (Trpc6, Mus musculus, UniProt Q61143)
ADRB2: Beta-2 adrenergic receptor (ADRB2, Homo sapiens, UniProt P07550)
MMP2: 72 kDa type IV collagenase (MMP2, Homo sapiens, UniProt P08253)
CNR2: Cannabinoid receptor 2 (CNR2, Homo sapiens, UniProt P34972)

SMILES	target	test	conditions	IC50 [µM]
CC(=O)N[C@H]1CC(=O)NCCCC[C@@H](C(=O)N[C@@H](CCCNC(=N)N)C(=O)c2nc3ccc(C(=O)N[C@H](C(N)=O)C(C)C)cc3s2)NC(=O)[C@H](CC(C)C)NC1=O	Serine protease hepsin (HPN, Homo sapiens, UniProt P05981)	enzyme activity, inhibitor, fluorescence	with preincubation	0.0054
COc1ccc(/C=C2\SC(=Nc3nc4ccc(OC)cc4s3)NC2=O)cc1	Akr1b1	enzyme activity, inhibitor, absorbance	pH 6.2	4.35
CN(C)CCN(C(=O)c1ccc(Cl)s1)c1nc2ccccc2s1	Trpc6	calcium signal, fluorescence		15.1
O=C(NO)c1ccc(CN(c2cnccn2)c2cnccn2)cc1	Polyamine deacetylase HDAC10 (HDAC10, Homo sapiens, UniProt Q969S8)	enzyme activity, inhibitor, fluorescence		> 10
CC(C)=CCc1c(O)cc(O)c2c1O[C@H](c1ccc(O)cc1)CC2=O	Cytochrome P450 1B1 (CYP1B1, Homo sapiens, UniProt Q16678)	enzyme activity, inhibitor, fluorescence	15 min, pH 7.4	0.41
COc1cc(N)c(Cl)cc1C(=O)NC1CCN(CCCOc2ccc(F)cc2)CC1OC (stereo not shown)	ADRB2	ligand displacement, radioligand	cell membranes	587
Cc1noc(-c2cc3cc(-c4nc(C(=O)NCc5ccncc5)[nH]c4C)ccc3[nH]2)n1	MMP2	enzyme activity, inhibitor		> 20
Cc1c(C(=O)NN2CCCCC2)nc(-c2ccc(Cl)cc2Cl)n1-c1ccc(OS(=O)(=O)CCCC(F)(F)F)cc1	CNR2	GTPγS binding, antagonist	cell membranes	0.32
Cc1ccc(S(=O)(=O)N2C(=O)COC23C=CC(=O)C=C3)cc1	MMP2	enzyme activity, inhibitor, fluorescence		6.8
Cn1nc(C(=O)NCc2ccc(C(=O)O)cc2)cc1-c1ccc2[nH]c(-c3ccncn3)cc2c1	MMP2	enzyme activity, inhibitor		> 20
O=[N+]([O-])C1=Cc2ccccc2OC1C(F)(F)F (stereo not shown)	P2Y purinoceptor 6 (P2RY6, Homo sapiens, UniProt Q15077)	calcium signal, antagonist, fluorescence		2.62
COc1ccc2nc(N(CCN(C)C)C(=O)c3ccc(Cl)s3)sc2c1	Trpc6	calcium signal, fluorescence		61.1
Cn1nc(C(=O)NCc2ccc(C(=O)O)cc2)cc1-c1ccc2[nH]c(-c3cncnc3)cc2c1	MMP2	enzyme activity, inhibitor		> 20
CC(C)(C)n1nc(-c2cnc3cc(OC4CC4)ccc3c2)c(C(N)=O)c1N	Casein kinase I isoform alpha (CSNK1A1, Homo sapiens, UniProt P48729)	cell-free assay, inhibitor		2.91
CCN(CC)CCNC(=O)c1cc(Cl)c(N)cc1OC	ADRB2	ligand displacement, radioligand	cell membranes	67.4
CCCC[C@H](NC(=O)C1CN(C)C1)c1ncc(-c2cc3ccccc3nc2OC)[nH]1	Histone deacetylase 7 (HDAC7, Homo sapiens, UniProt Q8WUI4)	enzyme activity, inhibitor		> 30
CC/C(=C(\c1ccccc1)c1ccc(OCCN(C)C)cc1)c1ccccc1	Histone-lysine N-methyltransferase SETD7 (SETD7, Homo sapiens, UniProt Q8WTS6)	enzyme activity, inhibitor		> 333
COc1ccc2nc(/N=C3/NC(=O)C(=Cc4cc(I)c(O)c(OC)c4)S3)sc2c1	Akr1b1	enzyme activity, inhibitor, absorbance	pH 6.2	> 50
Cc1c(C(=O)N[C@H]2CCC[C@H](O)C2)nc(-c2ccc(Cl)cc2Cl)n1-c1ccc(OS(=O)(=O)CCC(F)(F)F)cc1 (relative stereo)	CNR2	GTPγS binding, antagonist	cell membranes	0.425
